In ChEMBL document CHEMBL4689842, “EUbOPEN Chemogenomics Library wave 1” (2021):

Test system: HEK-293T
Assay: Multiplex assay against HEK293T;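 on Population Tubulin-Different-Phenotype (%): share of the cells with healthy nuclei that show this phenotype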
Format: toxicity, cell-based
Details: human
Outline: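 On a CQ1 microscope at 37°C and 5% CO2, live cells were imaged after compound addition. They had been stained at seeding with Hoechst33342, BioTracker Green Microtubule Cytoskeleton Dye, MitoTracker Red and Annexin V Alexa Fluor 680. CellPathfinder machine-learning gating assigned cells to Hoechst high-intensity objects or normal cells, normal cells to healthy, pyknosed or fragmented nuclei, and pyknosed cells to mitotic or apoptotic. Tubulin, mitochondrial-mass and membrane-permeability phenotypes are per cents of healthy-nucleus cells.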

[1] = 12 h, 1 µM, compound concentration 1 uM, replicate 1
[2] = 12 h, 1 µM, compound concentration 1 uM, replicate 2
[3] = 12 h, 10 µM, compound concentration 10 uM, replicate 1
[4] = 12 h, 10 µM, compound concentration 10 uM, replicate 2
[5] = 24 h, 1 µM, compound concentration 1 uM, replicate 1
[6] = 24 h, 1 µM, compound concentration 1 uM, replicate 2
[7] = 24 h, 10 µM, compound concentration 10 uM, replicate 1
[8] = 24 h, 10 µM, compound concentration 10 uM, replicate 2
[9] = 48 h, 1 µM, compound concentration 1 uM, replicate 1
[10] = 48 h, 1 µM, compound concentration 1 uM, replicate 2
[11] = 48 h, 10 µM, compound concentration 10 uM, replicate 1
[12] = 48 h, 10 µM, compound concentration 10 uM, replicate 2

Question: For `O=C(Cc1ccc(-c2ccc(OCCN3CCOCC3)cc2)cn1)NCc1ccccc1` [TIRBANIBULIN], which “Population Apoptotic (%)” value [1] is on record?
Answer: 34%

Question: And the “Population Fragmented Nuclei (%)” value [1]?
Answer: 17%

Question: And the “Population Healthy Nuclei (%)” value [1]?
Answer: 21%

Question: What about the “Population Hoechst High Intensity Objects (%)” value [1] of the same compound?
Answer: 12%

Question: And the “Population Membrane Permeable-Phenotype (%)” value [1]?
Answer: 0%

Question: What about the “Population Mitochondria Different-Phenotype (%)” value [1] of the same compound?
Answer: 58%

Question: And the “Population Mitotic Cells (%)” value [1]?
Answer: 65%

Question: What about the “Population Normal (%)” value [1] of the same compound?
Answer: 87%

Question: What about the “Population Pyknosed Nuclei (%)” value [1] of the same compound?
Answer: 61%

Question: What about the “Population Tubulin-Different-Phenotype (%)” value [1] of the same compound?
Answer: 2%

Question: What about the “Total Cell Count” value [1] of the same compound?
Answer: 193

Question: What about the “Population Apoptotic (%)” value [2] of the same compound?
Answer: 16%

Question: What about the “Population Fragmented Nuclei (%)” value [2] of the same compound?
Answer: 8%

Question: What about the “Population Healthy Nuclei (%)” value [2] of the same compound?
Answer: 30%

Question: And the “Population Hoechst High Intensity Objects (%)” value [2]?
Answer: 2%

Question: What about the “Population Membrane Permeable-Phenotype (%)” value [2] of the same compound?
Answer: 10%

Question: And the “Population Mitochondria Different-Phenotype (%)” value [2]?
Answer: 23%

Question: And the “Population Mitotic Cells (%)” value [2]?
Answer: 83%

Question: What about the “Population Normal (%)” value [2] of the same compound?
Answer: 97%

Question: What about the “Population Pyknosed Nuclei (%)” value [2] of the same compound?
Answer: 60%

Question: What about the “Population Tubulin-Different-Phenotype (%)” value [2] of the same compound?
Answer: 11%

Question: And the “Total Cell Count” value [2]?
Answer: 231

Question: What about the “Population Apoptotic (%)” value [3] of the same compound?
Answer: 52%

Question: And the “Population Fragmented Nuclei (%)” value [3]?
Answer: 20%

Question: And the “Population Healthy Nuclei (%)” value [3]?
Answer: 21%

Question: What about the “Population Hoechst High Intensity Objects (%)” value [3] of the same compound?
Answer: 18%

Question: And the “Population Membrane Permeable-Phenotype (%)” value [3]?
Answer: 0%

Question: What about the “Population Mitochondria Different-Phenotype (%)” value [3] of the same compound?
Answer: 79%

Question: What about the “Population Mitotic Cells (%)” value [3] of the same compound?
Answer: 47%

Question: What about the “Population Normal (%)” value [3] of the same compound?
Answer: 81%

Question: And the “Population Pyknosed Nuclei (%)” value [3]?
Answer: 58%

Question: And the “Population Tubulin-Different-Phenotype (%)” value [3]?
Answer: 27%

Question: And the “Total Cell Count” value [3]?
Answer: 169

Question: What about the “Population Apoptotic (%)” value [4] of the same compound?
Answer: 17%

Question: And the “Population Fragmented Nuclei (%)” value [4]?
Answer: 5%

Question: What about the “Population Healthy Nuclei (%)” value [4] of the same compound?
Answer: 28%

Question: What about the “Population Hoechst High Intensity Objects (%)” value [4] of the same compound?
Answer: 5%

Question: And the “Population Membrane Permeable-Phenotype (%)” value [4]?
Answer: 2%

Question: What about the “Population Mitochondria Different-Phenotype (%)” value [4] of the same compound?
Answer: 23%

Question: And the “Population Mitotic Cells (%)” value [4]?
Answer: 82%

Question: What about the “Population Normal (%)” value [4] of the same compound?
Answer: 95%

Question: What about the “Population Pyknosed Nuclei (%)” value [4] of the same compound?
Answer: 66%

Question: And the “Population Tubulin-Different-Phenotype (%)” value [4]?
Answer: 6%

Question: What about the “Total Cell Count” value [4] of the same compound?
Answer: 160

Question: And the “Population Apoptotic (%)” value [5]?
Answer: 39%

Question: And the “Population Fragmented Nuclei (%)” value [5]?
Answer: 17%

Question: And the “Population Healthy Nuclei (%)” value [5]?
Answer: 21%

Question: What about the “Population Hoechst High Intensity Objects (%)” value [5] of the same compound?
Answer: 14%

Question: What about the “Population Membrane Permeable-Phenotype (%)” value [5] of the same compound?
Answer: 2%

Question: And the “Population Mitochondria Different-Phenotype (%)” value [5]?
Answer: 37%

Question: And the “Population Mitotic Cells (%)” value [5]?
Answer: 60%

Question: And the “Population Normal (%)” value [5]?
Answer: 85%

Question: What about the “Population Pyknosed Nuclei (%)” value [5] of the same compound?
Answer: 61%

Question: What about the “Population Tubulin-Different-Phenotype (%)” value [5] of the same compound?
Answer: 5%

Question: What about the “Total Cell Count” value [5] of the same compound?
Answer: 194

Question: And the “Population Apoptotic (%)” value [6]?
Answer: 27%

Question: What about the “Population Fragmented Nuclei (%)” value [6] of the same compound?
Answer: 6%

Question: And the “Population Healthy Nuclei (%)” value [6]?
Answer: 29%

Question: What about the “Population Hoechst High Intensity Objects (%)” value [6] of the same compound?
Answer: 2%

Question: And the “Population Membrane Permeable-Phenotype (%)” value [6]?
Answer: 6%

Question: What about the “Population Mitochondria Different-Phenotype (%)” value [6] of the same compound?
Answer: 25%

Question: What about the “Population Mitotic Cells (%)” value [6] of the same compound?
Answer: 72%

Question: And the “Population Normal (%)” value [6]?
Answer: 97%

Question: And the “Population Pyknosed Nuclei (%)” value [6]?
Answer: 63%

Question: What about the “Population Tubulin-Different-Phenotype (%)” value [6] of the same compound?
Answer: 33%

Question: What about the “Total Cell Count” value [6] of the same compound?
Answer: 207

Question: And the “Population Apoptotic (%)” value [7]?
Answer: 54%

Question: And the “Population Fragmented Nuclei (%)” value [7]?
Answer: 21%

Question: And the “Population Healthy Nuclei (%)” value [7]?
Answer: 16%

Question: And the “Population Hoechst High Intensity Objects (%)” value [7]?
Answer: 17%

Question: And the “Population Membrane Permeable-Phenotype (%)” value [7]?
Answer: 0%

Question: What about the “Population Mitochondria Different-Phenotype (%)” value [7] of the same compound?
Answer: 82%

Question: What about the “Population Mitotic Cells (%)” value [7] of the same compound?
Answer: 45%

Question: What about the “Population Normal (%)” value [7] of the same compound?
Answer: 82%

Question: And the “Population Pyknosed Nuclei (%)” value [7]?
Answer: 62%

Question: And the “Population Tubulin-Different-Phenotype (%)” value [7]?
Answer: 17%

Question: What about the “Total Cell Count” value [7] of the same compound?
Answer: 168

Question: And the “Population Apoptotic (%)” value [8]?
Answer: 22%

Question: And the “Population Fragmented Nuclei (%)” value [8]?
Answer: 5%

Question: What about the “Population Healthy Nuclei (%)” value [8] of the same compound?
Answer: 25%

Question: And the “Population Hoechst High Intensity Objects (%)” value [8]?
Answer: 5%

Question: And the “Population Membrane Permeable-Phenotype (%)” value [8]?
Answer: 7%

Question: What about the “Population Mitochondria Different-Phenotype (%)” value [8] of the same compound?
Answer: 23%

Question: What about the “Population Mitotic Cells (%)” value [8] of the same compound?
Answer: 77%

Question: What about the “Population Normal (%)” value [8] of the same compound?
Answer: 94%

Question: What about the “Population Pyknosed Nuclei (%)” value [8] of the same compound?
Answer: 68%

Question: What about the “Population Tubulin-Different-Phenotype (%)” value [8] of the same compound?
Answer: 18%

Question: And the “Total Cell Count” value [8]?
Answer: 160

Question: What about the “Population Apoptotic (%)” value [9] of the same compound?
Answer: 56%

Question: And the “Population Fragmented Nuclei (%)” value [9]?
Answer: 25%

Question: And the “Population Healthy Nuclei (%)” value [9]?
Answer: 23%

Question: And the “Population Hoechst High Intensity Objects (%)” value [9]?
Answer: 16%

Question: What about the “Population Membrane Permeable-Phenotype (%)” value [9] of the same compound?
Answer: 5%

Question: And the “Population Mitochondria Different-Phenotype (%)” value [9]?
Answer: 45%

Question: And the “Population Mitotic Cells (%)” value [9]?
Answer: 43%

Question: What about the “Population Normal (%)” value [9] of the same compound?
Answer: 83%

Question: What about the “Population Pyknosed Nuclei (%)” value [9] of the same compound?
Answer: 50%

Question: And the “Population Tubulin-Different-Phenotype (%)” value [9]?
Answer: 24%

Question: And the “Total Cell Count” value [9]?
Answer: 187

Question: What about the “Population Apoptotic (%)” value [10] of the same compound?
Answer: 40%

Question: What about the “Population Fragmented Nuclei (%)” value [10] of the same compound?
Answer: 12%

Question: And the “Population Healthy Nuclei (%)” value [10]?
Answer: 43%

Question: And the “Population Hoechst High Intensity Objects (%)” value [10]?
Answer: 4%

Question: What about the “Population Membrane Permeable-Phenotype (%)” value [10] of the same compound?
Answer: 12%

Question: And the “Population Mitochondria Different-Phenotype (%)” value [10]?
Answer: 25%

Question: And the “Population Mitotic Cells (%)” value [10]?
Answer: 60%

Question: And the “Population Normal (%)” value [10]?
Answer: 95%

Question: What about the “Population Pyknosed Nuclei (%)” value [10] of the same compound?
Answer: 44%

Question: And the “Population Tubulin-Different-Phenotype (%)” value [10]?
Answer: 50%

Question: And the “Total Cell Count” value [10]?
Answer: 213

Question: And the “Population Apoptotic (%)” value [11]?
Answer: 56%

Question: What about the “Population Fragmented Nuclei (%)” value [11] of the same compound?
Answer: 29%

Question: And the “Population Healthy Nuclei (%)” value [11]?
Answer: 13%

Question: What about the “Population Hoechst High Intensity Objects (%)” value [11] of the same compound?
Answer: 17%

Question: What about the “Population Membrane Permeable-Phenotype (%)” value [11] of the same compound?
Answer: 0%

Question: What about the “Population Mitochondria Different-Phenotype (%)” value [11] of the same compound?
Answer: 66%

Question: And the “Population Mitotic Cells (%)” value [11]?
Answer: 44%

Question: And the “Population Normal (%)” value [11]?
Answer: 82%

Question: What about the “Population Pyknosed Nuclei (%)” value [11] of the same compound?
Answer: 56%

Question: And the “Population Tubulin-Different-Phenotype (%)” value [11]?
Answer: 11%

Question: What about the “Total Cell Count” value [11] of the same compound?
Answer: 160

Question: What about the “Population Apoptotic (%)” value [12] of the same compound?
Answer: 36%

Question: And the “Population Fragmented Nuclei (%)” value [12]?
Answer: 7%

Question: And the “Population Healthy Nuclei (%)” value [12]?
Answer: 39%

Question: What about the “Population Hoechst High Intensity Objects (%)” value [12] of the same compound?
Answer: 4%

Question: What about the “Population Membrane Permeable-Phenotype (%)” value [12] of the same compound?
Answer: 9%

Question: And the “Population Mitochondria Different-Phenotype (%)” value [12]?
Answer: 23%

Question: What about the “Population Mitotic Cells (%)” value [12] of the same compound?
Answer: 63%

Question: What about the “Population Normal (%)” value [12] of the same compound?
Answer: 95%

Question: And the “Population Pyknosed Nuclei (%)” value [12]?
Answer: 52%

Question: And the “Population Tubulin-Different-Phenotype (%)” value [12]?
Answer: 20%

Question: And the “Total Cell Count” value [12]?
Answer: 145
